In ChEMBL document CHEMBL1153775, “Synthesis, structure elucidation and antitumour activity of N-substituted amides of 3-(3-ethylthio-1,2,4-triazol-5-yl)propenoic acid” (Eur J Med Chem, 2009):

What was measured:
A549 [1] = assay: Cytotoxicity against human A549 cells assessed as growth inhibition at 0.14 mM after 24 hrs by spectrophotometer using BrdU labeling; format: functional; settings: A549, 24 h, read-out: GI
T47D [2] = assay: Cytotoxicity against human T47D cells assessed as growth inhibition at 0.14 mM after 24 hrs by spectrophotometer using BrdU labeling; format: functional; settings: read-out: GI
A549 [3] = assay: Cytotoxicity against human A549 cells assessed as growth inhibition at 0.28 mM after 48 hrs by spectrophotometer using BrdU labeling; format: functional; settings: A549, 48 h, read-out: GI
T47D [4] = assay: Cytotoxicity against human T47D cells assessed as growth inhibition at 0.14 mM after 72 hrs by spectrophotometer using BrdU labeling; format: functional; settings: read-out: GI
[5] = Cytotoxicity against human HSF cells assessed as growth inhibition at 0.03 mM after 48 hrs by spectrophotometer using BrdU labeling; format: cell-based; settings: read-out: GI
T47D [6] = assay: Cytotoxicity against human T47D cells assessed as growth inhibition at 0.03 mM after 48 hrs by spectrophotometer using BrdU labeling; format: functional; settings: read-out: GI
T47D [7] = assay: Cytotoxicity against human T47D cells assessed as growth inhibition at 0.28 mM after 24 hrs by spectrophotometer using BrdU labeling; format: functional; settings: read-out: GI
How it was run: (§1)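 Human breast carcinoma T47D cells were plated at 10⁴ cells per mL on microtiter plates. Each compound was added at three doses, given as mM equivalents of three mass concentrations. Plates were incubated for 24, 48 or 72 h. The read-out was percent growth inhibition (GI).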

[8] = Cytotoxicity against human HSF cells assessed as growth inhibition at 0.28 mM after 24 hrs by spectrophotometer using BrdU labeling; format: cell-based; settings: read-out: GI
[9] = Cytotoxicity against human HSF cells assessed as growth inhibition at 0.03 mM after 72 hrs by spectrophotometer using BrdU labeling; format: cell-based; settings: read-out: GI
T47D [10] = assay: Cytotoxicity against human T47D cells assessed as growth inhibition at 0.03 mM after 24 hrs by spectrophotometer using BrdU labeling; format: functional; settings: read-out: GI
A549 [11] = assay: Cytotoxicity against human A549 cells assessed as growth inhibition at 0.14 mM after 48 hrs by spectrophotometer using BrdU labeling; format: functional; settings: A549, 48 h, read-out: GI
[12] = Cytotoxicity against human HSF cells assessed as growth inhibition at 0.28 mM after 48 hrs by spectrophotometer using BrdU labeling; format: cell-based; settings: read-out: GI
A549 [13] = assay: Cytotoxicity against human A549 cells assessed as growth inhibition at 0.03 mM after 72 hrs by spectrophotometer using BrdU labeling; format: functional; settings: A549, 72 h, read-out: GI
T47D [14] = assay: Cytotoxicity against human T47D cells assessed as growth inhibition at 0.28 mM after 72 hrs by spectrophotometer using BrdU labeling; format: functional; settings: read-out: GI; how it was run: as §1
A549 [15] = assay: Cytotoxicity against human A549 cells assessed as growth inhibition at 0.14 mM after 72 hrs by spectrophotometer using BrdU labeling; format: functional; settings: A549, 72 h, read-out: GI
[16] = Cytotoxicity against human HSF cells assessed as growth inhibition at 0.14 mM after 24 hrs by spectrophotometer using BrdU labeling; format: cell-based; settings: read-out: GI
[17] = Cytotoxicity against human HSF cells assessed as growth inhibition at 0.14 mM after 72 hrs by spectrophotometer using BrdU labeling; format: cell-based; settings: read-out: GI
[18] = Cytotoxicity against human HSF cells assessed as growth inhibition at 0.03 mM after 24 hrs by spectrophotometer using BrdU labeling; format: cell-based; settings: read-out: GI
[19] = Cytotoxicity against human HSF cells assessed as growth inhibition at 0.28 mM after 72 hrs by spectrophotometer using BrdU labeling; format: cell-based; settings: read-out: GI
T47D [20] = assay: Cytotoxicity against human T47D cells assessed as growth inhibition at 0.28 mM after 48 hrs by spectrophotometer using BrdU labeling; format: functional; settings: read-out: GI; how it was run: as §1
T47D [21] = assay: Cytotoxicity against human T47D cells assessed as growth inhibition at 0.14 mM after 48 hrs by spectrophotometer using BrdU labeling; format: functional; settings: read-out: GI
A549 [22] = assay: Cytotoxicity against human A549 cells assessed as growth inhibition at 0.28 mM after 24 hrs by spectrophotometer using BrdU labeling; format: functional; settings: A549, 24 h, read-out: GI
A549 [23] = assay: Cytotoxicity against human A549 cells assessed as growth inhibition at 0.28 mM after 72 hrs by spectrophotometer using BrdU labeling; format: functional; settings: A549, 72 h, read-out: GI
[24] = Cytotoxicity against human HSF cells assessed as growth inhibition at 0.14 mM after 48 hrs by spectrophotometer using BrdU labeling; format: cell-based; settings: read-out: GI
A549 [25] = assay: Cytotoxicity against human A549 cells assessed as growth inhibition at 0.03 mM after 48 hrs by spectrophotometer using BrdU labeling; format: functional; settings: A549, 48 h, read-out: GI
T47D [26] = assay: Cytotoxicity against human T47D cells assessed as growth inhibition at 0.03 mM after 72 hrs by spectrophotometer using BrdU labeling; format: functional; settings: read-out: GI
A549 [27] = assay: Cytotoxicity against human A549 cells assessed as growth inhibition at 0.03 mM after 24 hrs by spectrophotometer using BrdU labeling; format: functional; settings: A549, 24 h, read-out: GI
[28] = Cytotoxicity against human HSF cells assessed as growth inhibition at 0.17 mM after 24 hrs by spectrophotometer using BrdU labeling; format: cell-based; settings: read-out: GI
T47D [29] = assay: Cytotoxicity against human T47D cells assessed as growth inhibition at 0.17 mM after 24 hrs by spectrophotometer using BrdU labeling; format: functional; settings: read-out: GI; how it was run: as §1
T47D [30] = assay: Cytotoxicity against human T47D cells assessed as growth inhibition at 0.35 mM after 72 hrs by spectrophotometer using BrdU labeling; format: functional; settings: read-out: GI; how it was run: as §1
A549 [31] = assay: Cytotoxicity against human A549 cells assessed as growth inhibition at 0.17 mM after 72 hrs by spectrophotometer using BrdU labeling; format: functional; settings: A549, 72 h, read-out: GI
T47D [32] = assay: Cytotoxicity against human T47D cells assessed as growth inhibition at 0.17 mM after 72 hrs by spectrophotometer using BrdU labeling; format: functional; settings: read-out: GI; how it was run: as §1
T47D [33] = assay: Cytotoxicity against human T47D cells assessed as growth inhibition at 0.17 mM after 48 hrs by spectrophotometer using BrdU labeling; format: functional; settings: read-out: GI; how it was run: as §1
[34] = Cytotoxicity against human HSF cells assessed as growth inhibition at 0.17 mM after 72 hrs by spectrophotometer using BrdU labeling; format: cell-based; settings: read-out: GI
[35] = Cytotoxicity against human HSF cells assessed as growth inhibition at 0.35 mM after 48 hrs by spectrophotometer using BrdU labeling; format: cell-based; settings: read-out: GI
[36] = Cytotoxicity against human HSF cells assessed as growth inhibition at 0.17 mM after 48 hrs by spectrophotometer using BrdU labeling; format: cell-based; settings: read-out: GI
A549 [37] = assay: Cytotoxicity against human A549 cells assessed as growth inhibition at 0.35 mM after 24 hrs by spectrophotometer using BrdU labeling; format: functional; settings: A549, 24 h, read-out: GI
T47D [38] = assay: Cytotoxicity against human T47D cells assessed as growth inhibition at 0.35 mM after 48 hrs by spectrophotometer using BrdU labeling; format: functional; settings: read-out: GI; how it was run: as §1
[39] = Cytotoxicity against human HSF cells assessed as growth inhibition at 0.35 mM after 24 hrs by spectrophotometer using BrdU labeling; format: cell-based; settings: read-out: GI
A549 [40] = assay: Cytotoxicity against human A549 cells assessed as growth inhibition at 0.17 mM after 48 hrs by spectrophotometer using BrdU labeling; format: functional; settings: A549, 48 h, read-out: GI
A549 [41] = assay: Cytotoxicity against human A549 cells assessed as growth inhibition at 0.17 mM after 24 hrs by spectrophotometer using BrdU labeling; format: functional; settings: A549, 24 h, read-out: GI
A549 [42] = assay: Cytotoxicity against human A549 cells assessed as growth inhibition at 0.35 mM after 72 hrs by spectrophotometer using BrdU labeling; format: functional; settings: A549, 72 h, read-out: GI
T47D [43] = assay: Cytotoxicity against human T47D cells assessed as growth inhibition at 0.35 mM after 24 hrs by spectrophotometer using BrdU labeling; format: functional; settings: read-out: GI; how it was run: as §1
A549 [44] = assay: Cytotoxicity against human A549 cells assessed as growth inhibition at 0.35 mM after 48 hrs by spectrophotometer using BrdU labeling; format: functional; settings: A549, 48 h, read-out: GI
[45] = Cytotoxicity against human HSF cells assessed as growth inhibition at 0.35 mM after 72 hrs by spectrophotometer using BrdU labeling; format: cell-based; settings: read-out: GI

Compound `CCSc1n[nH]c(/C=C\C(=O)Nc2ccc(Br)cc2)n1` has an inhibition of growth at 140 µM (A549 [1]) of 50%, an inhibition of growth at 140 µM (T47D [2]) of 5% and an inhibition of growth at 280 µM (A549 [3]) of 50%. The inhibition of growth at 140 µM (T47D [4]) was 25%, the inhibition at 48 h, 30 µM [5] was 0% and the inhibition of growth at 30 µM (T47D [6]) was 0%. For the same compound, the inhibition of growth at 280 µM (T47D [7]) was 5%, the inhibition at 24 h, 280 µM [8] was 75% and the inhibition at 72 h, 30 µM [9] was 0%. The inhibition of growth at 30 µM (T47D [10]) was 0%, the inhibition of growth at 140 µM (A549 [11]) was 50% and the inhibition at 48 h, 280 µM [12] was 75%. The inhibition of growth at 30 µM (A549 [13]) was 0%, the inhibition of growth at 280 µM (T47D [14]) was 25% and the inhibition of growth at 140 µM (A549 [15]) was 50%. The inhibition at 24 h, 140 µM [16] was 75%, the inhibition at 72 h, 140 µM [17] was 75% and the inhibition at 24 h, 30 µM [18] was 0%. The inhibition at 72 h, 280 µM [19] was 50%, the inhibition of growth at 280 µM (T47D [20]) was 20% and the inhibition of growth at 140 µM (T47D [21]) was 10%. It also gave an inhibition of growth at 280 µM (A549 [22]) of 50%, an inhibition of growth at 280 µM (A549 [23]) of 75% and an inhibition at 48 h, 140 µM [24] of 75%. It also gave an inhibition of growth at 30 µM (A549 [25]) of 25%, an inhibition of growth at 30 µM (T47D [26]) of 0% and an inhibition of growth at 30 µM (A549 [27]) of 25%.

Work on `CCSc1n[nH]c(/C=C\C(=O)Nc2cccc(C)c2)n1` yielded an inhibition at 24 h, 170 µM [28] of 50%, an inhibition of growth at 170 µM (T47D [29]) of 5% and an inhibition of growth at 350 µM (T47D [30]) of 25%. The inhibition of growth at 170 µM (A549 [31]) was 25%, the inhibition at 48 h, 30 µM [5] was 0% and the inhibition of growth at 30 µM (T47D [6]) was 5%. For the same compound, the inhibition of growth at 170 µM (T47D [32]) was 25%, the inhibition of growth at 170 µM (T47D [33]) was 5% and the inhibition at 72 h, 30 µM [9] was 0%. The inhibition of growth at 30 µM (T47D [10]) was 0%, the inhibition at 72 h, 170 µM [34] was 50% and the inhibition at 48 h, 350 µM [35] was 50%. It also gave an inhibition of growth at 30 µM (A549 [13]) of 0%, an inhibition at 48 h, 170 µM [36] of 50% and an inhibition of growth at 350 µM (A549 [37]) of 50%. The inhibition of growth at 350 µM (T47D [38]) was 0%, the inhibition at 24 h, 350 µM [39] was 5% and the inhibition of growth at 170 µM (A549 [40]) was 50%. The inhibition at 24 h, 30 µM [18] was 0%, the inhibition of growth at 170 µM (A549 [41]) was 50% and the inhibition of growth at 350 µM (A549 [42]) was 50%. It also gave an inhibition of growth at 350 µM (T47D [43]) of 0%, an inhibition of growth at 350 µM (A549 [44]) of 50% and an inhibition of growth at 30 µM (A549 [25]) of 5%. For the same compound, the inhibition of growth at 30 µM (T47D [26]) was 5%, the inhibition of growth at 30 µM (A549 [27]) was 20% and the inhibition at 72 h, 350 µM [45] was 50%.
